Assay [1] deals with Streptococcus sp. 'group B'. The assay can be described thus: Antimicrobial activity against Group B streptococcus R8 harboring T77I, S353F and A514V in PBP 2X; V80A and G613R in PBP 2B; and L45P, N163K, N723S and G527V in PBP 1A by broth microdilution method. The format is functional. The method in brief: (§1)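 Broth microdilution MICs following CLSI guidelines, using a commercial panel system; GBS clinical isolates and reference strains grown in Todd-Hewitt broth at 37°C. Each strain tested five times to confirm reproducibility, with S. pneumoniae ATCC 49619 as quality-control strain. No β-lactamase activity by acidimetric method in any strain.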

Assay [2] has as its system Streptococcus sp. 'group B'. The assay is described as follows: Antimicrobial activity against Group B streptococcus serotype Ia R7 harboring T77I, F395V and S353F in PBP 2X; V80A and G613R in PBP 2B; and L45P, N163K, N723S and Y470F in PBP 1A by broth microdilution method. It counts as functional. Summed up:
as §1

Assay [3] concerns Streptococcus sp. 'group B'. The assay can be described thus: Antimicrobial activity against Group B streptococcus serotype VI R6 harboring F395L, V405A, R433H, H438Y, A374V and G648A mutations in PBP 2X and T567I mutation in PBP 2B by broth microdilution method. The format is functional. The method in brief: as §1
Assay [4] concerns Streptococcus sp. 'group B'. The assay can be described thus: Antimicrobial activity against Group B streptococcus serotype VI R5 harboring F395L, V405A, R433H, H438Y, and G648A mutations in PBP 2X and T567I mutation in PBP 2B by broth microdilution method. The format is functional. Summed up:
as §1

The subject of assay [5] is Streptococcus sp. 'group B'. The assay is described as follows: Antimicrobial activity against Group B streptococcus serotype VI R4 harboring Q557E mutation in PBP 2X and T567I, Y262N mutations in PBP 2B by broth microdilution method. It counts as functional. Summed up:
as §1

Assay [6] concerns Streptococcus sp. 'group B'. The assay can be described thus: Antimicrobial activity against Group B streptococcus serotype Ib R3 harboring Q557E, A400V mutations in PBP 2X and T567I, G539E mutations in PBP 2B by broth microdilution method. The format is functional. The method in brief:
as §1

For assay [7], the system named is Streptococcus sp. 'group B'. The assay is described as follows: Antimicrobial activity against Group B streptococcus serotype VI R2 harboring F395L, V405A, R433H, H438Y, and G648A mutations in PBP 2X and T567I mutation in PBP 2B by broth microdilution method. The format is functional. The method in brief: as §1
In assay [8] the test system is Streptococcus sp. 'group B'. The assay can be described thus: Antimicrobial activity against Group B streptococcus serotype VI R1 harboring F395L, V405A, R433H, H438Y, and G648A mutations in PBP 2X and T567I mutation in PBP 2B by broth microdilution method. It counts as functional. Summed up: as §1
Assay [9] relates to Streptococcus sp. 'group B'. The assay is described as follows: Antimicrobial activity against Group B streptococcus serotype Ib C2 harboring E63K mutation in PBP 2A and L41S mutation in PBP 1B by broth microdilution method. It counts as functional. The method in brief:
as §1

The test system of assay [10] is Streptococcus sp. 'group B'. The assay can be described thus: Antimicrobial activity against Group B streptococcus serotype V C1 harboring E63K mutation in PBP 2A and L41S mutation in PBP 1B by broth microdilution method. It counts as functional. The method in brief: as §1
Assay [11] has as its system Streptococcus sp. 'group B'. The assay is described as follows: Antimicrobial activity against Group B streptococcus serotype VI N4 harboring E63K mutation in PBP 2A and L41S mutation in PBP 1B by broth microdilution method. It counts as functional. Summed up:
as §1

Assay [12] concerns Streptococcus sp. 'group B'. The assay is described as follows: Antimicrobial activity against Group B streptococcus serotype III N3 by broth microdilution method. The format is functional. Summed up: (§2)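 Broth microdilution MICs read on a commercial dried panel system (type 3J), following CLSI guidelines. Isolates were grown in Todd-Hewitt broth at 37°C. Each strain was tested five times for reproducibility, with S. pneumoniae ATCC 49619 as the quality-control strain. β-lactamase activity was checked by the acidimetric method.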

The test system of assay [13] is Streptococcus sp. 'group B'. The assay can be described thus: Antimicrobial activity against Group B streptococcus serotype Ib N2 harboring E63K mutation in PBP 2A and L41S mutation in PBP 1B by broth microdilution method. The format is functional. Summed up: as §1
Assay [14] has as its system Streptococcus sp. 'group B'. The assay is described as follows: Antimicrobial activity against Group B Streptococcus serotype Ia N1 harboring E63K mutation in PBP 2A and L41S mutation in PBP 1B by broth microdilution method. The format is functional. Summed up: as §1
Assay [15] concerns Streptococcus sp. 'group B'. The assay is described as follows: Antimicrobial activity against Group B Streptococcus serotype III NEM 316 by broth microdilution method. The format is functional. Summed up:
as §2

The test system of assay [16] is Streptococcus sp. 'group B'. The assay can be described thus: Antimicrobial activity against Group B Streptococcus serotype V harboring E63K mutation in PBP 2A and L41S mutation in PBP 1B by broth microdilution method.

≈ marks a conversion by molar mass, not a printed value.

In the case of `CO/N=C(\C(=O)N[C@@H]1C(=O)N2C(C(=O)OCOC(=O)C(C)(C)C)=C(/C=C\c3scnc3C)CS[C@H]12)c1csc(N)n1` [CEFDITOREN PIVOXIL], the MIC in [1] amounted to 0.5 µg/mL (≈ 0.805 µM); in assay [2], 0.5 µg/mL (≈ 0.805 µM); in assay [3], 0.25 µg/mL (≈ 0.403 µM); in assay [4] it was 0.25 µg/mL (≈ 0.403 µM); in assay [5], 0.25 µg/mL (≈ 0.403 µM); in [6], 0.25 µg/mL (≈ 0.403 µM). The MIC in assay [7] is 0.25 µg/mL (≈ 0.403 µM); in assay [8], 0.25 µg/mL (≈ 0.403 µM); in assay [9], at most 0.06 µg/mL; in assay [10], at most 0.06 µg/mL; in assay [11], at most 0.06 µg/mL; in assay [12] it was at most 0.06 µg/mL. Also, the MIC in [13], in assay [14], in assay [15] and in [16] was at most 0.06 µg/mL throughout.
As for `C=CC1=C(C(=O)O)N2C(=O)[C@@H](NC(=O)/C(=N\OCC(=O)O)c3csc(N)n3)[C@H]2SC1` [CEFIXIME], the MIC in [1], in [2], in assay [3], in assay [4], in [5] and in assay [6] was above 1 µg/mL throughout. The MIC in [7] is above 1 µg/mL; in assay [8], above 1 µg/mL; in assay [9], 0.5 µg/mL (≈ 1.1 µM); in assay [10], 0.5 µg/mL (≈ 1.1 µM); in assay [11] it was 0.5 µg/mL (≈ 1.1 µM); in [12] it was 0.5 µg/mL (≈ 1.1 µM). In addition, the MIC stood at 1 µg/mL (≈ 2.21 µM) in assay [13], 0.5 µg/mL (≈ 1.1 µM) in assay [14], 0.5 µg/mL (≈ 1.1 µM) in assay [15] and 0.5 µg/mL (≈ 1.1 µM) in assay [16].
With `CO/N=C(\C(=O)N[C@@H]1C(=O)N2C(C(=O)[O-])=C(C[N+]3(C)CCCC3)CS[C@H]12)c1csc(N)n1` [CEFEPIME], the MIC is 1 µg/mL (≈ 2.08 µM) in [1]; 2 µg/mL (≈ 4.16 µM) in assay [2]; 1 µg/mL (≈ 2.08 µM) in [3]; 1 µg/mL (≈ 2.08 µM) in assay [4]; 1 µg/mL (≈ 2.08 µM) in assay [5]; at most 0.5 µg/mL in assay [6]. The MIC was 1 µg/mL (≈ 2.08 µM) in [7]; 1 µg/mL (≈ 2.08 µM) in assay [8]; at most 0.5 µg/mL in assay [9]; at most 0.5 µg/mL in [10]; at most 0.5 µg/mL in assay [11]; at most 0.5 µg/mL in [12]. Also, the MIC in [13], in assay [14], in assay [15] and in [16] was at most 0.5 µg/mL each time.
`CC1(C)S[C@@H]2[C@H](NC(=O)[C@H](N)c3ccccc3)C(=O)N2[C@H]1C(=O)O` [AMPICILLIN]: the MIC in assay [1] came out at 0.5 µg/mL (≈ 1.43 µM); in assay [2] it was 0.5 µg/mL (≈ 1.43 µM); in assay [3] it was 0.5 µg/mL (≈ 1.43 µM); in assay [4], 0.5 µg/mL (≈ 1.43 µM); in [5] it was 0.25 µg/mL (≈ 0.715 µM); in assay [6] it was 0.25 µg/mL (≈ 0.715 µM). For the same compound, the MIC in assay [7] amounted to 0.5 µg/mL (≈ 1.43 µM); in assay [8], 0.5 µg/mL (≈ 1.43 µM); in assay [9] it was 0.25 µg/mL (≈ 0.715 µM); in assay [10], 0.12 µg/mL (≈ 0.343 µM); in assay [11] it was 0.12 µg/mL (≈ 0.343 µM); in [12], 0.12 µg/mL (≈ 0.343 µM). The MIC in assay [13] was 0.25 µg/mL (≈ 0.715 µM); in assay [14], 0.12 µg/mL (≈ 0.343 µM); in assay [15] it was 0.12 µg/mL (≈ 0.343 µM); in [16], 0.12 µg/mL (≈ 0.343 µM).
For the compound `CC[C@H]1OC(=O)[C@H](C)[C@@H](O[C@H]2C[C@@](C)(OC)[C@@H](O)[C@H](C)O2)[C@H](C)[C@@H](O[C@@H]2O[C@H](C)C[C@H](N(C)C)[C@H]2O)[C@](C)(O)C[C@@H](C)C(=O)[C@H](C)[C@@H](O)[C@]1(C)O` [ERYTHROMYCIN], the MIC in [1] is above 2 µg/mL; in [2], above 2 µg/mL; in [3], at most 0.12 µg/mL; in [4], at most 0.12 µg/mL; in assay [5], above 2 µg/mL; in [6] it was at most 0.12 µg/mL. Further, the MIC in assay [7], in [8], in assay [9], in [10], in [11] and in [12] was at most 0.12 µg/mL throughout. Also, the MIC in [13], in assay [14], in assay [15] and in [16] was at most 0.12 µg/mL each time.

(Values after ChEMBL document CHEMBL1275555, “Genetic heterogeneity in pbp genes among clinically isolated group B Streptococci with reduced penicillin susceptibility” (2008).)
